# Screens: PubChem BioAssay, Johns Hopkins Ion Channel Center
# An excerpt weighted towards active compounds, which were near 2.3% of everything screened.
# TRPC6 inhibitor: mouse TRPC6 channel inhibitors, primary screen, cell-based, HEK293, membrane potential dye | Short transient receptor potential channel 6 (Mus musculus), Q61143 | ACh-evoked depolarization; active compounds read low | B-score at 10 µM | 1.1% of 310,000 active | AID 2553, 2010;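 active = B-score under library mean minus 3 SD, initial fluorescence not abnormally high, positive integrated signal ratio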;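 note: B-score derived from integrated fluorescence ratio over the kinetic read; more negative B-score means stronger inhibition of depolarization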
# TRPC4 inh: inhibitors of mouse TRPC4 channel, primary screen, Fluo4 calcium, HEK293 TRPC4beta/mu-opioid cells; B-score at 10 µM; AID 2247, 2010; 0.39% of 300,000 active; Short transient receptor potential channel 4 (Mus musculus), Q9QUQ5; DAMGO-evoked Fluo4 calcium flux; active compounds read low;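 active = B-score over 3 SD under the library average, no early fluorescence shift, positive overall ratio signal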
# Target sequence (Q9QUQ5 whole entry, looked up): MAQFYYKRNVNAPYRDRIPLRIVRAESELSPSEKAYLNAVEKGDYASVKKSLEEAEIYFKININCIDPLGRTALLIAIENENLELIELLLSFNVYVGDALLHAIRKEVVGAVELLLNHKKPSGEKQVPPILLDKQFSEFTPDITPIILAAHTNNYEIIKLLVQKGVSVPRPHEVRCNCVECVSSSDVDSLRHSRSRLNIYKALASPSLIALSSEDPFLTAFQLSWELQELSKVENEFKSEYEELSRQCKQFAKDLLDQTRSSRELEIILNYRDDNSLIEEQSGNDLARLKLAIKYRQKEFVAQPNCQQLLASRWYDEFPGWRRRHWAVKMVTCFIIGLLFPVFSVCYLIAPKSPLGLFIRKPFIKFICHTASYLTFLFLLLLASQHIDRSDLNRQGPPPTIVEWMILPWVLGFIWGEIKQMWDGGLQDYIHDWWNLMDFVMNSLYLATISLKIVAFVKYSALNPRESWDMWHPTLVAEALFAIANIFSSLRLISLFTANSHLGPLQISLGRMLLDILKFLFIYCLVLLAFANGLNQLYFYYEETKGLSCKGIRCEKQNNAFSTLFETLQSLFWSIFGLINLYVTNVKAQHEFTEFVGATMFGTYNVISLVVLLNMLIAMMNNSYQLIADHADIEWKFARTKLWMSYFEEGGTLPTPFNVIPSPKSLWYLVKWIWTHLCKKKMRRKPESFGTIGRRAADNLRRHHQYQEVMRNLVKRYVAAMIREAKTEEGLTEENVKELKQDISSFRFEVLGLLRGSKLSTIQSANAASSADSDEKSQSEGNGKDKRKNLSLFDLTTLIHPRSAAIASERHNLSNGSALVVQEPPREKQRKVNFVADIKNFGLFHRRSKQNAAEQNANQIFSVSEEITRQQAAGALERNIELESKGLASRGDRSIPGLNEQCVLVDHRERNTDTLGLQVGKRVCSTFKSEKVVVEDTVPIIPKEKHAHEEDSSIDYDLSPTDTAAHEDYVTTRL
#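 Material: HEK293 cells with stable TRPC4beta plus mu-opioid receptor expression; probe or stimulus: DAMGO in two steps, submaximal then maximal; technique: Fluo4 calcium fluorescence by kinetic imaging, 5 s 1 Hz baseline; measure: integrated fluorescence ratio relative to baseline, converted to per-well B score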
# TRPC4 PAM: positive allosteric modulators of TRPC4, primary screen, cell-based, mouse TRPC4beta, HEK293 mu-opioid, Fluo-4 calcium; DAMGO EC20, Fluo-4 Ca2+ flux; active compounds read high; B-score at 10 µM; 0.42% of 310,000 active;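 active = B-score of calcium response area above 5 SD of library B-scores, with initial fluorescence ratio within 5 SD of library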;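 note: B-score of integrated fluorescence ratio over time as area under calcium response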
# TRPC6 activator: mouse TRPC6 channel activators, primary screen, cell-based, HEK293, membrane potential dye | HEK293-TRPC6 membrane potential dye fluorescence; active compounds read high | AID 2550, 2010 | 0.13% of 310,000 active | Short transient receptor potential channel 6 (Mus musculus), Q61143 | B-score at 10 µM;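 active = B-score of the integrated fluorescence ratio above library mean plus 3 SD, and starting fluorescence ratio within library mean plus 5 SD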;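 note: higher score means more depolarization so channel activation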
# TRPC4 act: activators of mouse TRPC4 channel, primary screen, Fluo4 calcium, HEK293 TRPC4beta/mu-opioid cells | Short transient receptor potential channel 4 (Mus musculus), Q9QUQ5 | Fluo4 calcium fluorescence; active compounds read high | B-score at 10 µM | 0.49% of 310,000 active | AID 2237, 2010;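 active = B-score above 5 SD of library B-scores, and initial fluorescence ratio not above library mean plus 5 SD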;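 note: positive B-score marks a calcium rise read as TRPC4 activation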
#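 Material: HEK293 stable line with TRPC4beta plus mu-opioid receptor; technique: Fluo4 calcium-sensitive dye fluorescence, kinetic, 1 Hz baseline; timing: Fluo4 dye loading 45 min at room temperature, 110 s recording; controls: assay buffer as low control, maximal DAMGO as high control; read-out: integrated baseline-normalised fluorescence ratio, converted to per-well B score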
# Active calls of the source: *; i = inactive.
SMILES,TRPC6 inhibitor,TRPC4 inh,TRPC4 PAM,TRPC6 activator,TRPC4 act
COc1ccc(N2C(=O)C3CCCN3C2c2ccc(C)o2)cc1Cl (stereo not drawn),i,i,i,i,i
COc1ccc(NC(=O)CSc2nnc(Cc3ccccc3)c(=O)n2N)cc1OC,i,i,i,i,i
Cc1cccc(OCCC(=O)NCC(c2ccccc2)N(C)C)c1 (stereo not drawn),i,i,i,i,103*
Cc1cccc(/C=N/NC(=O)c2cc(Br)ccc2O)n1,i,i,65*,i,i
COc1ccc(OC)c(NC(=O)COC(=O)Cc2ccc(-c3ccccc3)cc2)c1,i,i,21*,i,i
Cc1ccc(C2N=C(N)Nc3nc(=O)c4ccccc4n32)cc1 (stereo not drawn),i,i,i,i,i
N=C(N)SCc1cn2ccccc2n1,i,i,16*,i,i
OCC1(CCc2ccccc2)CCN(Cc2ccccc2Cl)CC1,i,i,i,i,69*
CCOc1ccc(S(=O)(=O)Nc2cccc(C(=O)NCC(c3ccco3)N(C)C)c2)cc1 (stereo not drawn),i,i,i,i,i
C=CCn1c(SCC(=O)Nc2ccc(N3CCOCC3)cc2)nc2ccccc2c1=O,i,i,i,i,i
COc1ccc(CN2CCC(N(CCc3ccccc3)Cc3ccccc3)CC2)c(OC)c1,i,i,i,i,143*
Cc1ccc(Cn2c(=N)c(C(=O)NCC3CCCO3)cc3c(=O)n4ccccc4nc32)cc1 (stereo not drawn),i,i,47*,i,i
O=C(N1CCc2[nH]c3ccccc3c2C1)C(F)(F)F,i,i,i,i,i
O=[N+]([O-])c1cc(C(F)(F)F)ccc1NC1CCN(Cc2ccccc2)C1 (stereo not drawn),i,i,50*,i,i
Cc1ccc(O)c(C(=O)c2cc(C#N)c(=O)n(-c3c(C)n(C)n(-c4ccccc4)c3=O)c2)c1,i,i,i,i,i
CC(=O)c1ccc(N2CCN(C(=O)C(=O)c3c(C)[nH]c4ccccc34)CC2)cc1,i,i,10*,i,i
CC1CCCN(CCCNC(=O)c2coc3nc4ccccc4nc23)C1 (stereo not drawn),i,i,i,i,i
CCOP(=O)(OCC)c1nc(-c2ccc(Cl)cc2Cl)oc1N1CCCCC1,i,i,19*,i,i
O=C(COc1ccc(Br)cc1CNC1CCCC1)Nc1ccccc1,i,i,i,i,62*
COc1cccc(-c2c[nH]c(=O)[nH]c2=O)c1,i,i,i,i,i
Cc1ccsc1C(=O)OCC(=O)NCCNC(=O)COC(=O)c1sccc1C,i,-7*,i,i,i
Cc1ccc(C2(O)CN(c3ccccc3C)C3=[N+]2CCS3)cc1 (stereo not drawn),i,i,i,i,106*
O=C(C1CCN(S(=O)(=O)c2cccnc2)CC1)N1CCN(c2ccc(Cl)cc2)CC1,i,-6*,i,i,63*
O=C(COC(=O)c1ccc(F)c(S(=O)(=O)N2CCOCC2)c1)NCc1ccco1,i,i,i,i,i
CN(c1ccccc1)C(c1ccc(F)cc1)c1nnnn1C1CCCC1 (stereo not drawn),i,i,i,i,i
SMILES,TRPC6 inhibitor,TRPC4 inh,TRPC4 PAM,TRPC6 activator,TRPC4 act
CC1(C(=O)NC(=S)NNC(=O)c2ccncc2)CCCCC1,i,i,i,i,97*
CCOC(=O)c1c(N)sc(C(O)(C(F)(F)F)C(F)(F)F)c1-c1ccccc1,i,-7*,i,i,i
Cc1ccc(-c2cnc(SCCNC(=O)c3ccco3)[nH]2)cc1,i,i,i,i,i
Cc1ccc2nc3c(cc(C(=O)NC4CCCC4)c(=N)n3CCCn3ccnc3)c(=O)n2c1,-5.5*,i,i,i,i
CC1(C)CC(=O)C2=C(C1)Nc1ccccc1NC2c1ccc([N+](=O)[O-])cc1 (stereo not drawn),i,i,i,i,i
CCc1sc(C(C2C(=O)CC(C)(C)CC2=O)C2C(=O)CC(C)(C)CC2=O)cc1[N+](=O)[O-],i,i,i,i,95*
Cc1cc(C)nc(/N=C(\N)Nc2ccc(OCCC(C)C)cc2)n1,i,i,i,i,51*
COc1ccc(Br)cc1S(=O)(=O)Nc1ncccc1C,i,i,i,i,i
Cc1nn(-c2ccccc2)c(C)c1/C=N/Nc1nc2ccccc2[nH]1,i,i,i,i,i
COc1ccc(CN2CCNC(=O)C2CC(=O)N(C)CCC2CCOCC2)c(OC)c1 (stereo not drawn),i,i,i,i,i
COc1ccc(C(=O)NC(=S)NNC(=O)c2c(-c3ccccc3)noc2C)cc1OC,i,i,i,i,85*
CN(Cc1ccccc1)C(=O)COc1ccc(C(C)(C)C)cc1,i,i,i,i,i
CN(C)C(CNC(=O)C1CC(=O)N(Cc2ccccc2)C1)c1ccccc1 (stereo not drawn),i,i,i,i,72*
Cn1c2ccccc2c(=O)c2cc(C#CC3(O)CCCCC3)ccc21,i,i,i,i,i
O=C(COC(=O)C1CC1)NCc1ccccc1Cl,i,i,i,i,i
Cn1nccc1C(=O)NC1CCCc2c1cnn2-c1cc(F)cc(F)c1 (stereo not drawn),i,i,i,i,i
CCOc1ccc(NC(=S)c2ccc3ccccc3n2)cc1,i,i,i,i,i
O=C(CN1CCCCC1)N=Nc1c(O)[nH]c2ccccc12,i,-8*,i,i,i
CCN1CCCC1CNC(=O)c1ccccc1Cl (stereo not drawn),i,i,i,i,i
O=[N+]([O-])c1ccc(C2(O)CN(c3ccccc3)C3=[N+]2CCS3)cc1 (stereo not drawn),i,-7*,i,i,87*
